Measured values gathered from unrelated publications.
Compare with care: the assays were run in different laboratories.
Flap endonuclease 1: Flap endonuclease 1 (Homo sapiens, UniProt P39748)
CDK4: Cyclin-dependent kinase 4 (CDK4, Homo sapiens, UniProt P11802)
CHRM2: Muscarinic acetylcholine receptor M2 (CHRM2, Homo sapiens, UniProt P08172)
KRAS G12D: GTPase KRas (KRAS, Homo sapiens, UniProt P01116, G12D)
Chymotrypsinogen A: Chymotrypsinogen A (Bos taurus, UniProt P00766)

| SMILES | target | effect on | mode | technique | setting | IC50 |
| --- | --- | --- | --- | --- | --- | --- |
| Cc1[nH]ncc1-c1cc2nc([C@@H]3CC4CCN3CC4)[nH]c(=O)c2s1 | Cell division cycle 7-related protein kinase (CDC7, Homo sapiens, UniProt O00311) | enzyme activity | inhibitor |  |  | 1.75 nM |
| [O]=[Sb]([OH])([OH])[c]1ccccc1 | Flap endonuclease 1 | enzyme activity | inhibitor | fluorescence | with preincubation | 160000 nM |
| CCOC(=O)[C@H]1Cc2c(cc([N+](=O)[O-])cc2[N+](=O)[O-])[C@@H](O)[C@@]12C(=O)Nc1ccc(F)cc12 | CDK4 | cell-free assay | inhibitor | TR-FRET |  | 1100 nM |
| Cc1cc(SCc2sc(-c3ccc(C(F)(F)F)c(F)c3)nc2C)ccc1OCC(=O)O | Thyroid hormone receptor alpha (THRA, Homo sapiens, UniProt P10827) | reporter gene | antagonist | luciferase |  | 31400 nM |
| CN1CCC(=C2c3ccccc3CCc3cccnc32)CC1 | CHRM2 | ligand displacement |  | radioligand |  | 64 nM |
| CCOC(=O)CCCc1cc[c]([Sb](=[O])([OH])[OH])cc1 | Flap endonuclease 1 | enzyme activity | inhibitor |  | with preincubation | 1700 nM |
| COc1ncccc1-c1cnn2ccc(N3CCN(C(=O)OC(C)C)CC3)nc12 | Cyclin-G-associated kinase (GAK, Homo sapiens, UniProt O14976) | enzyme activity | inhibitor | radiometric |  | 320 nM |
| CCOC(=O)[C@H]1Cc2c(cc([N+](=O)[O-])cc2[N+](=O)[O-])[C@@H](O)[C@@]12C(=O)Nc1ccc(C)cc12 | CDK4 | cell-free assay | inhibitor | TR-FRET |  | 910 nM |
| CC(C)C[C@H](NC(=O)[C@H](Cc1ccccc1)NC(=O)[C@H](Cc1ccc(O)cc1)NC(=O)CNC(=O)[C@H](CCCCN)NC(=O)[C@H](CO)NC(=O)[C@H](CCC(N)=O)NC(=O)CNC(=O)[C@@H](NC(=O)[C@H](CO)NC(=O)[C@@H]1CCCN1C(=O)[C@H](CO)NC(=O)[C@H](CCC(N)=O)NC(=O)[C@H](Cc1ccc(O)cc1)NC(=O)[C@H](CCC(=O)O)NC(=O)[C@H](C)NC(=O)[C@H](CCCCN)NC(=O)[C@@H](N)Cc1ccccc1)C(C)C)C(=O)N[C@@H](Cc1ccccc1)C(=O)N[C@@H](CCCNC(=N)N)C(=O)N1CCC[C@H]1C(=O)N[C@@H](CCCNC(=N)N)C(=O)N[C@@H](CC(N)=O)C(N)=O | Neuromedin-U receptor 1 (Mus musculus, UniProt O55040) | ligand displacement |  | radioligand |  | 0.0251 nM |
| CCOC(=O)[C@H]1Cc2c(cc([N+](=O)[O-])cc2[N+](=O)[O-])[C@H](O)[C@]12C(=O)Nc1ccc(Cl)cc12 | CDK4 | cell-free assay | inhibitor | TR-FRET |  | 3900 nM |
| O=C(Nc1cc[c]([Sb](=[O])([OH])[OH])cc1)c1ccccc1 | Flap endonuclease 1 | enzyme activity | inhibitor |  | with preincubation | 12000 nM |
| C[N+](C)(C)CC#CCOC(=O)Nc1cccc(Cl)c1 | CHRM2 | ligand displacement |  | radioligand |  | 330000 nM |
| CC[C@H](C)[C@@H]1NC(=O)[C@H](Cc2ccc(-c3ccccc3)cc2)NC(=O)[C@H](CC(C)C)NC(=O)[C@@H]2CCCN2C(=O)[C@@H](NC(=O)[C@H](CCCNC(=N)N)NC(=O)[C@H](CCCNC(=N)N)NC(C)=O)CSSC[C@@H](C(=O)N[C@@H](CCCNC(=N)N)C(=O)N[C@@H](CCCNC(=N)N)C(N)=O)NC(=O)[C@H](C(C)C)NC(=O)[C@@H]2CC[C@H](c3ccccc3)N2C(=O)[C@H](CC(=O)O)NC(=O)[C@H](Cc2ccc(O)cc2)NC(=O)[C@H](CO)NC1=O | KRAS G12D | enzyme activity | inhibitor | TR-FRET |  | 94 nM |
| O=c1oc(-c2cccc([N+](=O)[O-])c2)ns1 | Chymotrypsinogen A | enzyme activity | inhibitor |  |  | 3140 nM |
| CCOC(=O)[C@H]1Cc2c(cc([N+](=O)[O-])cc2[N+](=O)[O-])[C@@H](O)[C@@]12C(=O)Nc1cc(Br)ccc12 | CDK4 | cell-free assay | inhibitor | TR-FRET |  | 1100 nM |
| O=C(O)c1cc[c]([Sb](=[O])([OH])[OH])cc1[N+](=O)[O-] | Flap endonuclease 1 | enzyme activity | inhibitor |  | with preincubation | 660 nM |
| c1ccc(-c2c[nH]c3ncnc(N4CCOCC4)c23)cc1 | Serine/threonine-protein kinase 3 (STK3, Homo sapiens, UniProt Q13188) | enzyme activity | inhibitor | ADP detection |  | 127 nM |
| CCOC(=O)[C@H]1Cc2c(cc([N+](=O)[O-])cc2[N+](=O)[O-])[C@@H](O)[C@@]12C(=O)Nc1ccc(Br)cc12 | CDK4 | cell-free assay | inhibitor | TR-FRET |  | 320 nM |
| CC(C)C[C@H](NC(=O)[C@H](Cc1ccccc1)NC(=O)c1cnccn1)B(O)O | GZMA (Homo sapiens, UniProt P12544) | enzyme activity | inhibitor |  |  | 11900 nM |
| CC[C@H](C)[C@@H]1NC(=O)[C@H](Cc2ccc(-c3ccccc3)cc2)NC(=O)[C@H](CC2CCCCC2)NC(=O)[C@@H]2[C@@H](c3ccccc3)CCN2C(=O)[C@@H](NC(=O)[C@H](CCCNC(=N)N)NC(=O)[C@H](CCCNC(=N)N)NC(C)=O)CSSC[C@@H](C(=O)N[C@@H](CCCNC(=N)N)C(=O)N[C@@H](CCCNC(=N)N)C(N)=O)NC(=O)[C@H](C(C)C)NC(=O)[C@@H]2CCCN2C(=O)[C@H](CC(=O)O)NC(=O)[C@H](Cc2ccc(O)cc2)NC(=O)[C@H](CO)NC1=O | KRAS G12D | enzyme activity | inhibitor | TR-FRET |  | 20 nM |
| CCOC(=O)[C@H]1Cc2c(cc([N+](=O)[O-])cc2[N+](=O)[O-])[C@@H](O)[C@@]12C(=O)Nc1cc(Cl)ccc12 | CDK4 | cell-free assay | inhibitor | TR-FRET |  | 940 nM |
| O=c1oc(-c2cccc(F)c2)ns1 | Chymotrypsinogen A | enzyme activity | inhibitor |  |  | 2670 nM |
| CC[C@H](C)[C@@H]1NC(=O)[C@H](Cc2ccc(-c3ccccc3)cc2)NC(=O)[C@H](CC(C)C)NC(=O)[C@@H]2CCCN2C(=O)[C@@H](NC(=O)[C@H](CCCNC(=N)N)NC(=O)[C@H](CCCNC(=N)N)NC(C)=O)CSSC[C@@H](C(=O)N[C@@H](CCCNC(=N)N)C(=O)N[C@@H](CCCNC(=N)N)C(N)=O)NC(=O)[C@H](CC2CCCCC2)NC(=O)[C@@H]2C[C@@H](OCC(=O)O)CN2C(=O)[C@H](CC(=O)O)NC(=O)[C@H](Cc2ccc(O)cc2)NC(=O)[C@H](CO)NC1=O | KRAS G12D | enzyme activity | inhibitor | TR-FRET |  | 25 nM |
